Source: ChEMBL document CHEMBL1131191, “De novo design, synthesis, and biological activities of high-affinity and selective non-peptide agonists of the delta-opioid receptor” (J Med Chem, 1998)

What was measured:
[1] = target: Delta-type opioid receptor (Rattus norvegicus, UniProt P33533); assay: Binding affinity was measured against Opioid receptor delta 1 using [3H]p-Cl-DPDPE as radioligand.
[2] = target: Mu-type opioid receptor (Rattus norvegicus, UniProt P33535); assay: Binding affinity was measured against Opioid receptor mu 1 using [3H]-DAMGO as radioligand.
Sequence of Mu-type opioid receptor (Rattus norvegicus, UniProt P33535) (P33535 whole entry): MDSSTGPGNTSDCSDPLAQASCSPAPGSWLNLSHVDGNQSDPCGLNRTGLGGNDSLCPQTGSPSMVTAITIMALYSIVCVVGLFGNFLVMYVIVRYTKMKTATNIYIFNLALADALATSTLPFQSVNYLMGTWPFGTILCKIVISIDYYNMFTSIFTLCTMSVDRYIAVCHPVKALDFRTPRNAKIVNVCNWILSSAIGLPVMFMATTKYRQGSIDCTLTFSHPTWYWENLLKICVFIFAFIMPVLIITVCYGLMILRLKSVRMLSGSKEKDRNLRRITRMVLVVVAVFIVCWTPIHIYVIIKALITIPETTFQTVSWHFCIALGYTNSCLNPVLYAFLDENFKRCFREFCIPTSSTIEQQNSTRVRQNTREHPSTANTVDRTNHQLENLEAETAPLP

[3] = target: Delta-type opioid receptor (Mus musculus, UniProt P32300); assay: Tested for electrically induced smooth muscle contractions from mouse vas deferens expressed in delta opioid receptors; type: functional
Sequence of Delta-type opioid receptor (Mus musculus, UniProt P32300) (P32300 whole entry): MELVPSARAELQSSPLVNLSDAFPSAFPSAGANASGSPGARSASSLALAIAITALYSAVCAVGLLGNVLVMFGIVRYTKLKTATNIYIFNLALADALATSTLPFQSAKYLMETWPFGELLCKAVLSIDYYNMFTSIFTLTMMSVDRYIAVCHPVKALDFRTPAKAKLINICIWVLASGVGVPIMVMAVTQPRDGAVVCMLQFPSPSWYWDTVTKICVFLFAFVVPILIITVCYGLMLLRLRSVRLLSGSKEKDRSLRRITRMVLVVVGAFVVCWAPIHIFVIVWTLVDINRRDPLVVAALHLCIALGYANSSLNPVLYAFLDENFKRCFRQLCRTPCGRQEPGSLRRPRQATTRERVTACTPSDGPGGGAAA
Method in brief: (§1)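 Electrically stimulated contractions of male Hartley guinea pig ileum longitudinal muscle–myenteric plexus (1 g tension, 0.4-ms pulses) or male ICR mouse vas deferens (0.5 g, 2.0-ms pulses, Mg-free Krebs). Baths at 37 °C, oxygenated Krebs, 0.1 Hz, supramaximal voltage. Agonist left 3 min. Percent inhibition of twitch height, IC50 from Hill fit, ≥4 tissues.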

[4] = target: Mu-type opioid receptor (Cavia porcellus, UniProt P97266); assay: Tested for electrically induced smooth muscle contractions from guinea pig ileum expressed in mu opioid receptors; type: functional, tissue-based; method in brief: as §1
Sequence of Mu-type opioid receptor (Cavia porcellus, UniProt P97266) (P97266 whole entry): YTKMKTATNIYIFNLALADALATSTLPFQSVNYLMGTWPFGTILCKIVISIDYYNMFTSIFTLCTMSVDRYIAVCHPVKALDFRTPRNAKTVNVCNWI

[5] = target: Mu-type opioid receptor (Cavia porcellus) (UniProt P97266); assay: Tested for electrically induced smooth muscle contractions from guinea pig ileum expressed in mu opioid receptors at 60 uM; type: functional, tissue-based
Sequence of Mu-type opioid receptor (Cavia porcellus) (P97266 whole entry): as above

[6] = target: Opioid receptors; mu & delta (Homo sapiens) (UniProt P41143+P35372); assay: It is the ratio of EC50(mu receptor) to that of EC50 for(delta receptor); type: functional
Sequence of Opioid receptors; mu & delta (Homo sapiens) (P35372 whole entry, looked up): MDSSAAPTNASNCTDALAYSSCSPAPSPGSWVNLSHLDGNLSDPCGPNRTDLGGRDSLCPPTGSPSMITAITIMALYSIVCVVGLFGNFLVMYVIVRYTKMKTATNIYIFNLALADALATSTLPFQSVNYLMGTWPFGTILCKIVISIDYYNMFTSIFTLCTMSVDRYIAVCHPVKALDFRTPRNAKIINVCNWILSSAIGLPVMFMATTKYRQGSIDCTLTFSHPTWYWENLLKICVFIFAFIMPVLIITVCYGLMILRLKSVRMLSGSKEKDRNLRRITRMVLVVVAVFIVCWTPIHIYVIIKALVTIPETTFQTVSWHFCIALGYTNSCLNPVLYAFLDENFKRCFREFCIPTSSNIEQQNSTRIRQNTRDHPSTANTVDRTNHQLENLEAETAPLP
Sequence of Opioid receptors; mu & delta (Homo sapiens) (P41143 whole entry, looked up): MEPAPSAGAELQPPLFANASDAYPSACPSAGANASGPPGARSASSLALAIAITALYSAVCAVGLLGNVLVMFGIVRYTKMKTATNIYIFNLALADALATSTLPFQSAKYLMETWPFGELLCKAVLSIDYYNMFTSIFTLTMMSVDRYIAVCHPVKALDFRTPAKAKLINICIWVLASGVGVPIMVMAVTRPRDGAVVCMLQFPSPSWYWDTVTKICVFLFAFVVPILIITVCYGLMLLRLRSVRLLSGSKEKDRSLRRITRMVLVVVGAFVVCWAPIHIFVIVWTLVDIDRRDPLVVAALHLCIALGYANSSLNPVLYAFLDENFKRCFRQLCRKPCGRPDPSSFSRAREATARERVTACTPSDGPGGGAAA

[7] = species on record: Cavia porcellus; assay: mu-opioid receptor antagonistic activity was measured in guinea pig ileum.; type: functional
[8] = target: Delta-type opioid receptor (Homo sapiens, UniProt P41143); assay: Binding affinity was measured against cloned human Opioid receptor delta 1 (wild-type,Wt)
Sequence of Delta-type opioid receptor (Homo sapiens, UniProt P41143) (P41143 whole entry): as the sequence (P41143 whole entry, looked up) above

Sequence of Delta-type opioid receptor (Rattus norvegicus, UniProt P33533) (P33533 whole entry): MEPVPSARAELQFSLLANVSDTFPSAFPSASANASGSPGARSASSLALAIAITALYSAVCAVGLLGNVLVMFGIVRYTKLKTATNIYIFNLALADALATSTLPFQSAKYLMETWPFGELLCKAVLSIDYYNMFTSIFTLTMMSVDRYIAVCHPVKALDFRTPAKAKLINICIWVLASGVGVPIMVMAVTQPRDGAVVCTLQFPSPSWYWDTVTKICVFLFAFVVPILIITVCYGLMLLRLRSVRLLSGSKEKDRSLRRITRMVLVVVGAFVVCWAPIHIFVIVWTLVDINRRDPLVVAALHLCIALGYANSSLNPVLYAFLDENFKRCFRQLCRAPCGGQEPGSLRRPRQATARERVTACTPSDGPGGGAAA

CC(c1cccc(O)c1)N1CCN(Cc2ccccc2)CC1 (centres undefined)
IC50 [1]: 610 nM
IC50 [2]: 780 nM

COc1cccc(C(c2ccc(C(C)(C)C)cc2)N2CCN(Cc3ccccc3)CC2)c1 (centres undefined)
IC50 [1]: 1800 nM
IC50 [2]: > 8000 nM

CC(C)(C)c1ccc(C(c2cccc(O)c2)N2CCN(Cc3ccccc3)CC2)cc1 (single isomer, unassigned; (+))
EC50 [3]: 210 nM
EC50 [4]: 3000 nM

Cc1cc(O)cc(C)c1[C@@H](C)[C@H](N)C(=O)N[C@H]1C(=O)NCC(=O)N[C@@H](Cc2ccccc2)C(=O)N[C@@H](C(=O)O)C(C)(C)SSC1(C)C
inhibition [5]: 0%
EC50 [3]: 1.8 nM
IC50 [1]: 5 nM
IC50 [2]: 4300 nM
Selectivity [6]: > 33000
IC50 [7]: 5000 nM

Oc1cccc(CN2CCN(Cc3ccccc3)CC2)c1
IC50 [1]: 6400 nM

CC(C)(C)c1ccc(C(c2cccc(O)c2)N2CCN(Cc3ccccc3)CC2)cc1 (single isomer, unassigned; (-))
EC50 [3]: 360 nM
EC50 [4]: 7600 nM

CC(C)(C)c1ccc(C(c2cccc(O)c2)N2CCN(Cc3ccccc3)CC2)cc1 (stereo in doubt)
EC50 [3]: 85 nM
IC50 [8]: 5.51 nM
EC50 [4]: 39000 nM

CC(C)CC(c1cccc(O)c1)N1CCN(Cc2ccccc2)CC1 (centres undefined)
IC50 [1]: 420 nM
IC50 [2]: 2100 nM

C=CCN1C[C@H](C)N([C@H](c2ccc(C(=O)N(CC)CC)cc2)c2cccc(O)c2)C[C@H]1C
IC50 [1]: 0.31 nM

Oc1cccc(C(c2ccc(-c3ccccc3)cc2)N2CCN(Cc3ccccc3)CC2)c1 (centres undefined)
IC50 [1]: 31 nM
IC50 [2]: 27000 nM

C=CCN1C[C@H](C)N([C@H](c2ccc(C(=O)N(CC)CC)cc2)c2cccc(OC)c2)C[C@H]1C [SNC-80]
IC50 [2]: 2500 nM

Oc1cccc(C(c2ccccc2)N2CCN(Cc3ccccc3)CC2)c1 (centres undefined)
EC50 [3]: 174 nM
IC50 [1]: 34 nM
IC50 [2]: 500 nM
EC50 [4]: 1250 nM
Selectivity [6]: 7.1
